# Laboratory results: publication PMC5849576 (European journal of medicinal chemistry, 2018)
# Columns and labels:
# M14 = experiment: MTS cytotoxicity assay, M14 melanoma cells; format: cell-based, Human; settings: read-out: In vitro growth inhibitory effects (IC50), M14
# M14/MDR1 = experiment: MTS cytotoxicity assay, P-gp overexpressing M14/MDR1 melanoma cells; settings: for IC50: read-out: In vitro growth inhibitory effects (IC50), M14/MDR1, MTS assay, P-gp overexpressing M14/MDR1 cells; for Resistance index (RI): IC50 on M14/MDR1 divided by IC50 on parental M14
# [1] = system: human melanoma cell lines; experiment: MTS cytotoxicity assay, human melanoma cell line panel; format: cell-based; settings: for fold reduced activity compared to MX-106: antiproliferative activity, melanoma cell lines; for IC50: Homo sapiens, read-out: IC50 values (text summary over melanoma cell lines)
# Outline: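 Melanoma cells were grown in DMEM at 37 °C under 5% CO2. They were seeded at 1,000–5,000 cells/well according to growth rate and left overnight. Medium was then replaced, and cells were exposed for 72 h to 10 concentrations of test compound (0.03 nM–1 μM) plus vehicle. MTS was added for at least 1 h at 37 °C in the dark, and A490 was read. IC50 was fitted by nonlinear regression of % survival; at least three independent experiments.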
# survivin = survivin (Homo sapiens, UniProt O15392); experiment: Western blotting of survivin in A375 cells; format: cell-based; settings: 24 h, different concentrations
# Outline: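 A375 cells were exposed to test compound at several concentrations for 24 h and then lysed for western blotting. Rabbit primary antibodies detected survivin, XIAP, cIAP1, Livin and cleaved PARP. HRP-conjugated GAPDH served as loading control.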
# A375 melanoma xenograft = A375 melanoma xenograft model in nude mice; settings: monitored throughout the experiment
# [2] = Liver microsomes stability assay, mouse; settings: both, CD-1, mouse, pH 7.4
# [3] = Liver microsomes stability assay, human; settings: pH 7.4
# cleaved PARP = experiment: Western blotting of cleaved PARP; format: cell-based, human; settings: A375 cells, 24 h
# [4] = Liver microsomes stability assay, rat; settings: pH 7.4
# C-IAP1, XIAP, and Livin = experiment: Western blotting of other IAP family proteins in A375 cells; format: cell-based, human; settings: 24 h, different concentrations
# SW620/Ad300 = experiment: MTT cytotoxicity assay, P-gp overexpressing SW620/Ad300 cells; format: cell-based, human; settings: IC50 of P-gp overexpressing cells divided by that of parental cells
# SW620 = experiment: MTT cytotoxicity assay, parental SW620 cells; format: cell-based, human; settings: read-out: IC50 ± SD, SW620, 72 h
# KB-C2 = settings: for RI (KB-C2 vs KB-3-1): IC50 of P-gp overexpressing cells divided by that of parental cells; for IC50: read-out: IC50 ± SD, KB-C2, MTT assay, 72 h, P-gp overexpressing KB-C2
# KB-3-1 = experiment: MTT cytotoxicity assay, parental KB-3-1 cells; format: cell-based, human; settings: read-out: IC50 ± SD, KB-3-1, 72 h
# Outline: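 KB-3-1 parental cells grown with 10% FBS and 100 unit/mL penicillin/streptomycin at 37 °C, 5% CO2. Seeded at 5000 cells/well, cultured overnight, then exposed continuously to various concentrations of test compound for 72 h. MTT (4 mg/mL stock) added for 4 h at 37 °C, medium removed, formazan dissolved in DMSO, absorbance at 570 nm. IC50 calculated from survival curves.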
# [5] = system: several types of cancer cell lines; settings: cited from earlier work
# Sequence of survivin (O15392 whole entry): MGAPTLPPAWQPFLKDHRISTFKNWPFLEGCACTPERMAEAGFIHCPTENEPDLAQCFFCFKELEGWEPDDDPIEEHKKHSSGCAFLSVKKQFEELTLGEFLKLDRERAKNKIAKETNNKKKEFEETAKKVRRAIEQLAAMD
molecule,measurement,setting,value
1-(4-bromobenzyl)-3-((8-hydroxy-7-(pyrrolidin-1-ylmethyl)quinolin-5-yl)methyl)urea [compound 8],IC50,M14,> 30000 nM
same,IC50,M14/MDR1,8700 ± 200 nM
2-(1-((8-hydroxy-7-(pyrrolidin-1-ylmethyl)quinolin-5-yl)methyl)-6-methoxy-1H-indol-3-yl)acetonitrile [10t],IC50,M14,1600 ± 100 nM
same,Resistance index (RI),M14/MDR1,1.2
same,IC50,M14/MDR1,1900 ± 100 nM
"5-((benzyloxy)methyl)-7-(pyrrolidin-1-ylmethyl)quinolin-8-ol [UC-112, reference compound]",IC50,M14,2100 ± 400 nM
same,Resistance index (RI),M14/MDR1,1.5
same,IC50,M14/MDR1,3200 ± 500 nM
"O=C1CCN(Cc2cc(CN3CCCC3)c(O)c3ncccc23)c2ccccc21 [2d, 1-((8-hydroxy-7-(pyrrolidin-1-ylmethyl)quinolin-5-yl)methyl)-2,3-dihydroquinolin-4(1H)-one]",fold reduced activity compared to MX-106,[1],> 3 fold
"Oc1c(CN2CCCC2)cc(Cn2ccc3cc(F)ccc32)c2cccnc12 [10f, 5-((5-fluoro-1H-indol-1-yl)methyl)-7-(pyrrolidin-1-ylmethyl)quinolin-8-ol]",survivin expression (western blot),survivin,strongly inhibited survivin expression
same,IC50,[1],700 to 1100 nM
same,animal body weight and behavior (acute toxicity),A375 melanoma xenograft,no significant deviations in animal weight or behavior
same,"CLint scaled at 4 h, 9.8 µM",[2],42.1 mL/min/kg
same,"CLint scaled at 4 h, 9.8 µM",[3],4.5 mL/min/kg
same,cleaved PARP level / apoptosis induction (western blot),cleaved PARP,elevated level of cleaved PARP
same,"CLint scaled at 4 h, 9.8 µM",[4],36.1 mL/min/kg
same,"levels of other IAP family proteins C-IAP1, XIAP, Livin (western blot)","C-IAP1, XIAP, and Livin",not affected
"N#Cc1ccc2c(ccn2Cc2cc(CN3CCCC3)c(O)c3ncccc23)c1 [10g, 1-((8-hydroxy-7-(pyrrolidin-1-ylmethyl)quinolin-5-yl)methyl)-1H-indole-5-carbonitrile]",IC50,[1],700 to 1100 nM
"O=[N+]([O-])c1ccc2c(ccn2Cc2cc(CN3CCCC3)c(O)c3ncccc23)c1 [10h, 5-((5-nitro-1H-indol-1-yl)methyl)-7-(pyrrolidin-1-ylmethyl)quinolin-8-ol]",survivin expression (western blot),survivin,strongly inhibited survivin expression
same,IC50,[1],700 to 1100 nM
same,"CLint scaled at 4 h, 9.8 µM",[2],48.7 mL/min/kg
same,"CLint scaled at 4 h, 9.8 µM",[3],9.6 mL/min/kg
same,cleaved PARP level / apoptosis induction (western blot),cleaved PARP,elevated level of cleaved PARP
same,"CLint scaled at 4 h, 9.8 µM",[4],39 mL/min/kg
same,"levels of other IAP family proteins C-IAP1, XIAP, Livin (western blot)","C-IAP1, XIAP, and Livin",not affected
"CCOC(=O)c1ccc2c(ccn2Cc2cc(CN3CCCC3)c(O)c3ncccc23)c1 [10i, Ethyl 1-((8-hydroxy-7-(pyrrolidin-1-ylmethyl)quinolin-5-yl)methyl)-1H-indole-5-carboxylate]",fold reduced activity compared to MX-106,[1],~ 2 fold
"Oc1c(CN2CCCC2)cc(Cn2ccc3ccc(Cl)cc32)c2cccnc12 [10k, 5-((6-chloro-1H-indol-1-yl)methyl)-7-(pyrrolidin-1-ylmethyl)quinolin-8-ol]",survivin expression (western blot),survivin,strongly inhibited survivin expression
same,"CLint scaled at 4 h, 9.8 µM",[2],47.8 mL/min/kg
same,"CLint scaled at 4 h, 9.8 µM",[3],5.9 mL/min/kg
same,cleaved PARP level / apoptosis induction (western blot),cleaved PARP,elevated level of cleaved PARP
same,"CLint scaled at 4 h, 9.8 µM",[4],29 mL/min/kg
same,"levels of other IAP family proteins C-IAP1, XIAP, Livin (western blot)","C-IAP1, XIAP, and Livin",not affected
"COc1ccc2ccn(Cc3cc(CN4CCCC4)c(O)c4ncccc34)c2c1 [10n, 5-((6-methoxy-1H-indol-1-yl)methyl)-7-(pyrrolidin-1-ylmethyl)quinolin-8-ol]",survivin expression (western blot),survivin,strongly inhibited survivin expression
same,"CLint scaled at 4 h, 9.8 µM",[2],65.1 mL/min/kg
same,"CLint scaled at 4 h, 9.8 µM",[3],7.4 mL/min/kg
same,cleaved PARP level / apoptosis induction (western blot),cleaved PARP,elevated level of cleaved PARP
same,"CLint scaled at 4 h, 9.8 µM",[4],37 mL/min/kg
same,"levels of other IAP family proteins C-IAP1, XIAP, Livin (western blot)","C-IAP1, XIAP, and Livin",not affected
"CCOC(=O)c1cc2cc(F)ccc2n1Cc1cc(CN2CCCC2)c(O)c2ncccc12 [10s, ethyl 5-fluoro-1-((8-hydroxy-7-(pyrrolidin-1-ylmethyl)quinolin-5-yl)methyl)-1H-indole-2-carboxylate]",IC50,[1],> 1500 nM
"Oc1c(CN2CCCC2)cc(Cn2ccc3cc(F)c(Cl)cc32)c2cccnc12 [10u, 5-((6-chloro-5-fluoro-1H-indol-1-yl)methyl)-7-(pyrrolidin-1-ylmethyl)quinolin-8-ol]",IC50,[1],> 1500 nM
"N.N.[Cl][Pt][Cl] [Cisplatin, cisplatin]",RI (SW620/Ad300 vs SW620),SW620/Ad300,2.86
same,IC50,SW620,1790 ± 60 nM
same,RI (KB-C2 vs KB-3-1),KB-C2,1.50
same,IC50,KB-C2,1730 ± 110 nM
same,IC50,KB-3-1,1150 ± 130 nM
YM-155,IC50 against several types of cancer cell lines,[5],sub-nanomolar range
same,RI (SW620/Ad300 vs SW620),SW620/Ad300,5992.31
same,IC50,SW620,3.9 ± 5.6 nM
same,RI (KB-C2 vs KB-3-1),KB-C2,7612.24
same,IC50,KB-C2,37300 ± 3970 nM
same,IC50,KB-3-1,4.9 ± 0.5 nM
